Experimental data taken from ChEMBL document CHEMBL4270530, “Surmounting the resistance against EGFR inhibitors through the development of thieno[2,3-d]pyrimidine-based dual EGFR/HER2 inhibitors” (Eur J Med Chem, 2018).

Columns and labels:
A549 = experiment: Growth inhibition of human A549/ATCC cells assessed as cell growth at 10 uM incubated for 48 hrs by sulforhodamine B assay relative to control; assay type: functional; details: A549, 48 h, read-out: Activity
Outline: (§1)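 NCI-60 one-dose screen run by the NCI Developmental Therapeutics Program at a single 10 µM concentration; growth percent read from the one-dose mean graph.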

LOX IMVI = experiment: Growth inhibition of human LOXIMVI cells assessed as cell growth at 10 uM incubated for 48 hrs by sulforhodamine B assay relative to control; assay type: functional; details: read-out: Activity; outline: as §1
MDA-MB-361 = experiment: Cytotoxicity against human MDA-MB-361 cells over expressing HER2 assessed as reduction in cell viability after 72 hrs by sulforhodamine B assay; assay type: functional, cell-based; details: MDA-MB-361, 72 h
Outline: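 Cells seeded and grown 24 h, then exposed to 0.1% DMSO vehicle or 0.3125-20 μM compound for 72 h. Fixed with ice-cold 50% TCA (1 h, 4 °C), stained with 0.4% SRB 30 min at room temperature, dye solubilized in 10 mM tris base pH 10.5, OD read at 560 nm. Survival fraction = OD treated/OD vehicle; IC50 from triplicates of at least two independent experiments, mean ± SD.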

SK-MEL-5 = experiment: Growth inhibition of human SK-MEL-5 cells assessed as cell growth at 10 uM incubated for 48 hrs by sulforhodamine B assay relative to control; assay type: functional; details: SK-MEL-5, 48 h, read-out: Activity; outline: as §1
BT-549 = experiment: Growth inhibition of human BT549 cells assessed as cell growth at 10 uM incubated for 48 hrs by sulforhodamine B assay relative to control; assay type: functional; details: BT-549, 48 h, read-out: Activity; outline: as §1
NCI-H23 = experiment: Growth inhibition of human NCI-H23 cells assessed as cell growth at 10 uM incubated for 48 hrs by sulforhodamine B assay relative to control; assay type: functional; details: NCI-H23, 48 h, read-out: Activity; outline: as §1
HOP-92 = experiment: Growth inhibition of human HOP92 cells assessed as cell growth at 10 uM incubated for 48 hrs by sulforhodamine B assay relative to control; assay type: functional; details: HOP-92, 48 h, read-out: Activity; outline: as §1
SK-OV-3 = experiment: Growth inhibition of human SKOV3 cells at 10 uM incubated for 48 hrs by sulforhodamine B assay relative to control; assay type: functional; details: SK-OV-3, 48 h, read-out: GI; outline: as §1
MDA-MB-231 = experiment: Growth inhibition of human MDA-MB-231 cells assessed as cell growth at 10 uM incubated for 48 hrs by sulforhodamine B assay relative to control; assay type: functional; details: MDA-MB-231, 48 h, read-out: Activity; outline: as §1
MDA-MB-468 = experiment: Growth inhibition of human MDA-MB-468 cells at 10 uM incubated for 48 hrs by sulforhodamine B assay relative to control; assay type: functional; details: MDA-MB-468, 48 h, read-out: GI; outline: as §1
EKVX = experiment: Growth inhibition of human EKVX cells at 10 uM incubated for 48 hrs by sulforhodamine B assay relative to control; assay type: functional; details: read-out: GI; outline: as §1
HT-29 = experiment: Growth inhibition of human HT-29 cells assessed as cell growth at 10 uM incubated for 48 hrs by sulforhodamine B assay relative to control; assay type: functional; details: HT-29, 48 h, read-out: Activity; outline: as §1
DU-145 = experiment: Growth inhibition of human DU145 cells assessed as cell growth at 10 uM incubated for 48 hrs by sulforhodamine B assay relative to control; assay type: functional; details: DU-145, 48 h, read-out: Activity; outline: as §1
HCT-15 = experiment: Growth inhibition of human HCT15 cells assessed as cell growth at 10 uM incubated for 48 hrs by sulforhodamine B assay relative to control; assay type: functional; details: HCT-15, 48 h, read-out: Activity; outline: as §1
MCF7 = experiment: Growth inhibition of human MCF7 cells assessed as cell growth at 10 uM incubated for 48 hrs by sulforhodamine B assay relative to control; assay type: functional; details: MCF7, 48 h, read-out: Activity; outline: as §1
SK-MEL-28 = experiment: Growth inhibition of human SK-MEL-28 cells assessed as cell growth at 10 uM incubated for 48 hrs by sulforhodamine B assay relative to control; assay type: functional; details: SK-MEL-28, 48 h, read-out: Activity; outline: as §1
OVCAR-3 = experiment: Growth inhibition of human OVCAR3 cells assessed as cell growth at 10 uM incubated for 48 hrs by sulforhodamine B assay relative to control; assay type: functional; details: OVCAR-3, 48 h, read-out: Activity; outline: as §1
NCI-H226 = experiment: Growth inhibition of human NCI-H226 cells assessed as cell growth at 10 uM incubated for 48 hrs by sulforhodamine B assay relative to control; assay type: functional; details: NCI-H226, 48 h, read-out: Activity; outline: as §1
NCI/ADR-RES = experiment: Growth inhibition of human NCI/ADR-RES cells assessed as cell growth at 10 uM incubated for 48 hrs by sulforhodamine B assay relative to control; assay type: functional; details: read-out: Activity; outline: as §1
KM12 = experiment: Growth inhibition of human KM12 cells assessed as cell growth at 10 uM incubated for 48 hrs by sulforhodamine B assay relative to control; assay type: functional; details: KM12, 48 h, read-out: Activity; outline: as §1
NCI-H322M = experiment: Growth inhibition of human NCI-H322M cells at 10 uM incubated for 48 hrs by sulforhodamine B assay relative to control; assay type: functional; details: read-out: GI; outline: as §1
PC-3 = experiment: Growth inhibition of human PC3 cells assessed as cell growth at 10 uM incubated for 48 hrs by sulforhodamine B assay relative to control; assay type: functional; details: PC-3, 48 h, read-out: Activity; outline: as §1
HOP-62 = experiment: Growth inhibition of human HOP62 cells assessed as cell growth at 10 uM incubated for 48 hrs by sulforhodamine B assay relative to control; assay type: functional; details: HOP-62, 48 h, read-out: Activity; outline: as §1
ACHN = experiment: Growth inhibition of human ACHN cells at 10 uM incubated for 48 hrs by sulforhodamine B assay relative to control; assay type: functional; details: read-out: GI; outline: as §1
RXF 393 = experiment: Growth inhibition of human RXF393 cells assessed as cell growth at 10 uM incubated for 48 hrs by sulforhodamine B assay relative to control; assay type: functional; details: RXF 393, 48 h, read-out: Activity; outline: as §1
M14 = experiment: Growth inhibition of human M14 cells assessed as cell growth at 10 uM incubated for 48 hrs by sulforhodamine B assay relative to control; assay type: functional; details: M14, 48 h, read-out: Activity; outline: as §1
HCT-116 = experiment: Growth inhibition of human HCT116 cells assessed as cell growth at 10 uM incubated for 48 hrs by sulforhodamine B assay relative to control; assay type: functional; details: HCT-116, 48 h, read-out: Activity; outline: as §1
OVCAR-4 = experiment: Growth inhibition of human OVCAR4 cells assessed as cell growth at 10 uM incubated for 48 hrs by sulforhodamine B assay relative to control; assay type: functional; details: OVCAR-4, 48 h, read-out: Activity; outline: as §1
SF-295 = experiment: Growth inhibition of human SF295 cells assessed as cell growth at 10 uM incubated for 48 hrs by sulforhodamine B assay relative to control; assay type: functional; details: SF-295, 48 h, read-out: Activity; outline: as §1

Row | Compound | growth at 10 µM (A549) [%] | growth at 10 µM (LOX IMVI) [%] | IC50 (MDA-MB-361) [µM] | growth at 10 µM (SK-MEL-5) [%] | growth at 10 µM (BT-549) [%] | growth at 10 µM (NCI-H23) [%] | growth at 10 µM (HOP-92) [%] | inhibition of growth at 10 µM (SK-OV-3) [%] | growth at 10 µM (MDA-MB-231) [%] | inhibition of growth at 10 µM (MDA-MB-468) [%] | inhibition of growth at 10 µM (EKVX) [%] | growth at 10 µM (HT-29) [%] | growth at 10 µM (DU-145) [%] | growth at 10 µM (HCT-15) [%] | growth at 10 µM (MCF7) [%] | growth at 10 µM (SK-MEL-28) [%] | growth at 10 µM (OVCAR-3) [%] | growth at 10 µM (NCI-H226) [%] | growth at 10 µM (NCI/ADR-RES) [%] | growth at 10 µM (KM12) [%] | also measured
1 | O=[N+]([O-])c1ccc(-c2cc3c(Nc4ccc(OCc5cccc(F)c5)c(Cl)c4)ncnc3s2)cc1 | 51.4 | 75.5 | 7.5 | 92.8 | 103 | 73.1 | 82.1 | 0 | 87.8 | 40 | 20 | 66.9 | 82.1 | 63.4 | 78.9 | 110 | 34.5 | 86.4 | 80.5 | 80 | inhibition of growth at 10 µM (NCI-H322M): 15%; growth at 10 µM (PC-3): 54.1%; growth at 10 µM (HOP-62): 94.7%; inhibition of growth at 10 µM (ACHN): 23%; growth at 10 µM (RXF 393): 81.3%; growth at 10 µM (M14): 77.2%; growth at 10 µM (HCT-116): 60.2%; growth at 10 µM (OVCAR-4): 89.6%; growth at 10 µM (SF-295): 69.7%
2 | Nc1ccc(-c2cc3c(Nc4ccc(OCc5cccc(F)c5)c(Cl)c4)ncnc3s2)cc1 | 21.2 | 24.5 | 5.7 | 57.7 | 61.2 | 68.6 | 45.8 | 100 | 13.4 | 85 | 80 | 84.5 | 36.9 | 32.9 | 26.2 | 39.2 | 46.6 | 53.5 | 50.4 | 24 | inhibition of growth at 10 µM (NCI-H322M): 75%; growth at 10 µM (PC-3): 29.6%; growth at 10 µM (HOP-62): 62.3%; inhibition of growth at 10 µM (ACHN): 70%; growth at 10 µM (RXF 393): 52.5%; growth at 10 µM (M14): 51.9%; growth at 10 µM (HCT-116): 50.7%; growth at 10 µM (OVCAR-4): 54.8%; growth at 10 µM (SF-295): 47.8%
